# From paper PMC5538437 (Genes & Development, 2017)
# Tested on: 4EHP
# Assay: Pull-down / coimmunoprecipitation with 4EHP in HEK293T cell lysates
# Type: binding, human
# Conditions: HEK293T cells, GFP-tagged protein and V5-SBP-4EHP, Western blot
# Method in brief: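 Streptavidin-bead pull-down from RNase A-treated HEK293T lysates of cells expressing V5-SBP-tagged 4EHP or eIF4E (wild type or mutants). Co-bound endogenous GYF2, 4E-T and 4E-BP1 were probed; for 4EHP, co-expressed GFP-4E-BP1 was also probed, with V5-SBP-MBP as negative control. Inputs and bound fractions were analysed by Western blot with anti-V5, anti-GFP, anti-GYF2 and other antibodies, using ECL detection.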
row,Molecule,"interaction with 4EHP in cells, overexpressed binding partner"
1,"4E-BP1 C: 4E-BP1 Y54A, L59A; canonical motif mutant",abolished its interaction with 4EHP
2,"GYF1 NC*: GYF1 L60D, F65D, V68D; non-canonical mutant (protein, UniProt O75420 1-1035, looked up, variant L60D F65D V68D) GRB10-interacting GYF protein …: MAAETLNFGPEWLRALSGGGSVASPPPSPAMPKYKLADYRYGREEMLALYVKENKVPEEDQDKEDAADLQDEPLQPLALEPLTEEEQRNFSLSVNSVAVLRLMGKGAGPPLAGTSRGRGSTRSRGRGRGDSCFYQRSIEEGDGAFGRSPREIQRSQSWDDRGERRFEKSARRDGARCGFEEGGAGPRKEHARSDSENWRSLREEQEEEEEGSWRLGAGPRRDGDRWRSASPDGGPRSAGWREHGERRRKFEFDLRGDRGGCGEEEGRGGGGSSHLRRCRAPEGFEEDKDGLPEWCLDDEDEEMGTFDASGAFLPLKKGPKEPIPEEQELDFQGLEEEEEPSEGLEEEGPEAGGKELTPLPPQEEKSSSPSPLPTLGPLWGTNGDGDETAEKEPPAAEDDIRGIQLSPGVGSSAGPPGDLEDDEGLKHLQQEAEKLVASLQDSSLEEEQFTAAMQTQGLRHSAAATALPLSHGAARKWFYKDPQGEIQGPFTTQEMAEWFQAGYFSMSLLVKRGCDEGFQPLGEVIKMWGRVPFAPGPSPPPLLGNMDQERLKKQQELAAAALYQQLQHQQFLQLVSSRQLPQCALREKAALGDLTPPPPPPPQQQQQQLTAFLQQLQALKPPRGGDQNLLPTMSRSLSVPDSGRLWDVHTSASSQSGGEASLWDIPINSSTQGPILEQLQLQHKFQERREVELRAKREEEERKRREEKRRQQQQEEQKRRQEEEELFRRKHVRQQELLLKLLQQQQAVPVPPAPSSPPPLWAGLAKQGLSMKTLLELQLEGERQLHKQPPPREPARAQAPNHRVQLGGLGTAPLNQWVSEAGPLWGGPDKSGGGSSGLGLWEDTPKSGGSLVRGLGLKNSRSSPSLSDSYSHLSGRPIRKKTEEEEKLLKLLQGIPRPQDGFTQWCEQMLHTLSATGSLDVPMAVAILKEVESPYDVHDYIRSCLGDTLEAKEFAKQFLERRAKQKASQQRQQQQEAWLSSASLQTAFQANHSTKLGPGEGSKAKRRALMLHSDPSILGYSLHGSSGEIESVDDY",did not affect binding to overexpressed 4EHP in human cells
3,"GYF1 A1*: GYF1 P76D, L77A; auxiliary site 1 mutant (protein, UniProt O75420 1-1035, looked up, variant P76D L77A) GRB10-interacting GYF protein …: MAAETLNFGPEWLRALSGGGSVASPPPSPAMPKYKLADYRYGREEMLALYVKENKVPEELQDKEFAAVLQDEPLQDAALEPLTEEEQRNFSLSVNSVAVLRLMGKGAGPPLAGTSRGRGSTRSRGRGRGDSCFYQRSIEEGDGAFGRSPREIQRSQSWDDRGERRFEKSARRDGARCGFEEGGAGPRKEHARSDSENWRSLREEQEEEEEGSWRLGAGPRRDGDRWRSASPDGGPRSAGWREHGERRRKFEFDLRGDRGGCGEEEGRGGGGSSHLRRCRAPEGFEEDKDGLPEWCLDDEDEEMGTFDASGAFLPLKKGPKEPIPEEQELDFQGLEEEEEPSEGLEEEGPEAGGKELTPLPPQEEKSSSPSPLPTLGPLWGTNGDGDETAEKEPPAAEDDIRGIQLSPGVGSSAGPPGDLEDDEGLKHLQQEAEKLVASLQDSSLEEEQFTAAMQTQGLRHSAAATALPLSHGAARKWFYKDPQGEIQGPFTTQEMAEWFQAGYFSMSLLVKRGCDEGFQPLGEVIKMWGRVPFAPGPSPPPLLGNMDQERLKKQQELAAAALYQQLQHQQFLQLVSSRQLPQCALREKAALGDLTPPPPPPPQQQQQQLTAFLQQLQALKPPRGGDQNLLPTMSRSLSVPDSGRLWDVHTSASSQSGGEASLWDIPINSSTQGPILEQLQLQHKFQERREVELRAKREEEERKRREEKRRQQQQEEQKRRQEEEELFRRKHVRQQELLLKLLQQQQAVPVPPAPSSPPPLWAGLAKQGLSMKTLLELQLEGERQLHKQPPPREPARAQAPNHRVQLGGLGTAPLNQWVSEAGPLWGGPDKSGGGSSGLGLWEDTPKSGGSLVRGLGLKNSRSSPSLSDSYSHLSGRPIRKKTEEEEKLLKLLQGIPRPQDGFTQWCEQMLHTLSATGSLDVPMAVAILKEVESPYDVHDYIRSCLGDTLEAKEFAKQFLERRAKQKASQQRQQQQEAWLSSASLQTAFQANHSTKLGPGEGSKAKRRALMLHSDPSILGYSLHGSSGEIESVDDY",did not affect binding to overexpressed 4EHP in human cells
4,"GYF2 NC*: GYF2 L62D, F67D, I70D; non-canonical mutant (protein, UniProt Q6Y7W6 2-1299, looked up, variant L62D F67D I70D) GRB10-interacting GYF protein …: AAETQTLNFGPEWLRALSSGGSITSPPLSPALPKYKLADYRYGREEMLALFLKDNKIPSDDLDKEDLPDLQEEPLPPLALVPFTEEEQRNFSMSVNSAAVLRLTGRGGGGTVVGAPRGRSSSRGRGRGRGECGFYQRSFDEVEGVFGRGGGREMHRSQSWEERGDRRFEKPGRKDVGRPNFEEGGPTSVGRKHEFIRSESENWRIFREEQNGEDEDGGWRLAGSRRDGERWRPHSPDGPRSAGWREHMERRRRFEFDFRDRDDERGYRRVRSGSGSIDDDRDSLPEWCLEDAEEEMGTFDSSGAFLSLKKVQKEPIPEEQEMDFRPVDEGEECSDSEGSHNEEAKEPDKTNKKEGEKTDRVGVEASEETPQTSSSSARPGTPSDHQSQEASQFERKDEPKTEQTEKAEEETRMENSLPAKVPSRGDEMVADVQQPLSQIPSDTASPLLILPPPVPNPSPTLRPVETPVVGAPGMGSVSTEPDDEEGLKHLEQQAEKMVAYLQDSALDDERLASKLQEHRAKGVSIPLMHEAMQKWYYKDPQGEIQGPFNNQEMAEWFQAGYFTMSLLVKRACDESFQPLGDIMKMWGRVPFSPGPAPPPHMGELDQERLTRQQELTALYQMQHLQYQQFLIQQQYAQVLAQQQKAALSSQQQQQLALLLQQFQTLKMRISDQNIIPSVTRSVSVPDTGSIWELQPTASQPTVWEGGSVWDLPLDTTTPGPALEQLQQLEKAKAAKLEQERREAEMRAKREEEERKRQEELRRQQEEILRRQQEEERKRREEEELARRKQEEALRRQREQEIALRRQREEEERQQQEEALRRLEERRREEEERRKQEELLRKQEEEAAKWAREEEEAQRRLEENRLRMEEEAARLRHEEEERKRKELEVQRQKELMRQRQQQQEALRRLQQQQQQQQLAQMKLPSSSTWGQQSNTTACQSQATLSLAEIQKLEEERERQLREEQRRQQRELMKALQQQQQQQQQKLSGWGNVSKPSGTTKSLLEIQQEEARQMQKQQQQQQQHQQPNRARNNTHSNLHTSIGNSVWGSINTGPPNQWASDLVSSIWSNADTKNSNMGFWDDAVKEVGPRNSTNKNKNNASLSKSVGVSNRQNKKVEEEEKLLKLFQGVNKAQDGFTQWCEQMLHALNTANNLDVPTFVSFLKEVESPYEVHDYIRAYLGDTSEAKEFAKQFLERRAKQKANQQRQQQQLPQQQQQQPPQQPPQQPQQQDSVWGMNHSTLHSVFQTNQSNNQQSNFEAVQSGKKKKKQKMVRADPSLLGFSVNASSERLNMGEIETLDDY",did not affect binding to overexpressed 4EHP in human cells
5,"GYF2 A1*: GYF2 P78D, L79A; auxiliary site 1 mutant (protein, UniProt Q6Y7W6 2-1299, looked up, variant P78D L79A) GRB10-interacting GYF protein …: AAETQTLNFGPEWLRALSSGGSITSPPLSPALPKYKLADYRYGREEMLALFLKDNKIPSDLLDKEFLPILQEEPLPDAALVPFTEEEQRNFSMSVNSAAVLRLTGRGGGGTVVGAPRGRSSSRGRGRGRGECGFYQRSFDEVEGVFGRGGGREMHRSQSWEERGDRRFEKPGRKDVGRPNFEEGGPTSVGRKHEFIRSESENWRIFREEQNGEDEDGGWRLAGSRRDGERWRPHSPDGPRSAGWREHMERRRRFEFDFRDRDDERGYRRVRSGSGSIDDDRDSLPEWCLEDAEEEMGTFDSSGAFLSLKKVQKEPIPEEQEMDFRPVDEGEECSDSEGSHNEEAKEPDKTNKKEGEKTDRVGVEASEETPQTSSSSARPGTPSDHQSQEASQFERKDEPKTEQTEKAEEETRMENSLPAKVPSRGDEMVADVQQPLSQIPSDTASPLLILPPPVPNPSPTLRPVETPVVGAPGMGSVSTEPDDEEGLKHLEQQAEKMVAYLQDSALDDERLASKLQEHRAKGVSIPLMHEAMQKWYYKDPQGEIQGPFNNQEMAEWFQAGYFTMSLLVKRACDESFQPLGDIMKMWGRVPFSPGPAPPPHMGELDQERLTRQQELTALYQMQHLQYQQFLIQQQYAQVLAQQQKAALSSQQQQQLALLLQQFQTLKMRISDQNIIPSVTRSVSVPDTGSIWELQPTASQPTVWEGGSVWDLPLDTTTPGPALEQLQQLEKAKAAKLEQERREAEMRAKREEEERKRQEELRRQQEEILRRQQEEERKRREEEELARRKQEEALRRQREQEIALRRQREEEERQQQEEALRRLEERRREEEERRKQEELLRKQEEEAAKWAREEEEAQRRLEENRLRMEEEAARLRHEEEERKRKELEVQRQKELMRQRQQQQEALRRLQQQQQQQQLAQMKLPSSSTWGQQSNTTACQSQATLSLAEIQKLEEERERQLREEQRRQQRELMKALQQQQQQQQQKLSGWGNVSKPSGTTKSLLEIQQEEARQMQKQQQQQQQHQQPNRARNNTHSNLHTSIGNSVWGSINTGPPNQWASDLVSSIWSNADTKNSNMGFWDDAVKEVGPRNSTNKNKNNASLSKSVGVSNRQNKKVEEEEKLLKLFQGVNKAQDGFTQWCEQMLHALNTANNLDVPTFVSFLKEVESPYEVHDYIRAYLGDTSEAKEFAKQFLERRAKQKANQQRQQQQLPQQQQQQPPQQPPQQPQQQDSVWGMNHSTLHSVFQTNQSNNQQSNFEAVQSGKKKKKQKMVRADPSLLGFSVNASSERLNMGEIETLDDY",did not affect binding to overexpressed 4EHP in human cells
